Reference: publication PMC6349498 (Drug testing and analysis, 2018)
Like-named read-outs stand apart in the source and are kept apart here.

Experiments:
[1] = plasma from men and non-pregnant women; 60 minute incubation at 37°C; cited from earlier work
[2] = OT stability in human serum; assay type: in vitro ADME; conditions: added to human serum; 4°C or room temperature (23°C); up to 24 hours; LCMS
Outline: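 OT and OT-d5 were added to human serum and held at room temperature (~23°C) or 4°C for 24 h. Levels were compared with pre-incubation values. Serum (500 µL) was spiked with OT-d5, acidified with 4% phosphoric acid, then C18 SPE-purified. Quantitation was by HRAM orbitrap LCMS in positive heated ESI targeted SIM mode.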

[3] = assay type: in vivo, human
Outline: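 Healthy male and post-menopausal female volunteers self-dosed intranasally. Male: 100 IU (10 IU/puff, 5 puffs per nostril, alternating), then 20 IU (1 puff per nostril) after one-week washout. Female: 100 IU (50 IU/puff) compounded metered spray. Serum (male), urine and saliva were sampled baseline to 120–240 min and frozen at −80°C. Samples were C18 SPE-extracted with OT-d5 internal standard and analysed by orbitrap targeted SIM (m/z 562.25503); urine was creatinine-adjusted.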

OT stability in water = assay type: physicochemical; conditions: spiked 9.9, 24.8, 154 and 385 ng/mL in water; 10°C; up to 5 days; LCMS
Outline: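 Water was spiked with OT and OT-d5 at final 9.9, 24.8, 154 and 385 ng/mL and held at 10°C for variable times, matching the urine spikes. OT and OT-d5 levels were quantitated by HRAM orbitrap LCMS (positive heated ESI, targeted SIM). Means and standard deviation were reported.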

[4] = OT stability in human urine; assay type: in vitro ADME; conditions: human urine spiked 9.9-385 ng/mL; 10°C; up to 5 days; LCMS
[5] = healthy volunteer, n=1, 100 IU intranasal (OxyLuv), saliva
[6] = male, human, serum, inhaled or intranasal, 100 IU

Row | Compound | OT degradation in plasma [1] | change in level compared to pre-incubation level [2] | time after the peak at which levels decreased to below detection limits ([3]; 2 volunteers, 20 IU or 100 IU intranasal, serum, urine, saliva, summary) | time of peak levels in serum, urine and saliva after each dose ([3]; 2 volunteers, 20 IU or 100 IU intranasal, summary over matrices) | time of elimination of saliva OT to levels below LLOD ([3]; after intranasal OT, saliva, LLOD 10 pg/mL) | time of peak saliva OT level ([3]; healthy volunteer, n=1, 20 IU intranasal (OxyLuv), saliva) | peak saliva OT level [3, 5] | time of peak saliva OT level [3, 5] | time of decrease of serum OT to baseline ([3]; healthy volunteer, n=1, 100 IU intranasal (OxyLuv), serum) | time of peak urine OT excretion ([3]; healthy volunteer, n=1, 100 IU intranasal (OxyLuv), urine) | Cmax [3, 6] | Tmax [3, 6] | stability in water (OT stability in water) | stability in urine after the initial drop [4]
1 | CC[C@H](C)[C@@H]1NC(=O)[C@H](Cc2ccc(O)cc2)NC(=O)[C@@H](N)CSSC[C@@H](C(=O)N2CCC[C@H]2C(=O)N[C@@H](CC(C)C)C(=O)NCC(N)=O)NC(=O)[C@H](CC(N)=O)NC(=O)[C@H](CCC(N)=O)NC1=O [OT, Oxytocin] | little or no OT degradation | < 15% | 1 to 2 h | 15 to 30 min | 2 to 3 h | 15 min | 392,000 pg/mL | 15 min | ≤ 60 min | 30 min | 0.08 ng/mL | 15 min | remained stable | stayed at those low levels
2 | OT-leucyl-d3-glycinamide-d2 [OT-d5] | – | < 15% | – | – | – | – | – | – | – | – | – | – | remained stable | stayed at those low levels
